Laboratory results from ChEMBL document CHEMBL4152246, “Natural oxyprenylated coumarins are modulators of melanogenesis” (Eur J Med Chem, 2018).
Active and inactive are the calls of the source. The calls are words filed in the database; no cut-off is given here.

Legend:
[1] = test system: Melan-a; test: Cytotoxicity against mouse Melan-a cells assessed as effect on cell viability at <2 uM after 24 to 72 hrs by trypan blue exclusion assay; type: cell-based
[2] = test system: Melan-a; test: Induction of melanogenesis in mouse Melan-a cells assessed as effect on tanning property at 40 uM after 48 hrs; type: functional, cell-based
[3] = test system: Melan-a; test: Inhibition of melanogenesis in mouse Melan-a cells assessed as effect on whitening property at 40 uM after 48 hrs; type: functional, cell-based
Procedure, shortened: (§1)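 Melan-a murine melanocytes in RPMI 1640 with 10% FBS, penicillin/streptomycin and 200 nM PMA at 37 °C and 5% CO2. Seeded at 60,000 cells/well in 6-well plates and treated 48 h with 1–40 µM from 1000X DMSO stock (final 0.1% DMSO) or DMSO alone. For line 1, cells were pretreated 1 h with 1 µM ICI 182780. Melanin is read as A405, % of control.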

[4] = test system: Melan-a; test: Cytotoxicity against mouse Melan-a cells assessed as effect on cell viability at 40 uM after 24 to 72 hrs by trypan blue exclusion assay; type: cell-based
Procedure, shortened: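 Melan-a cells seeded at 60,000/well in 6-well plates and treated at 40 µM (0.1% DMSO) for the indicated times. Cells were trypsinized, pelleted at 4 °C, stained with 0.25% trypan blue in PBS and counted in a Malassez chamber. Viability % = [1 − (blue/total cells)] × 100. Mean ± SEM of three independent experiments in duplicate.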

[5] = test system: Melan-a; test: Induction of melanogenesis in mouse Melan-a cells assessed as increase in melanin content at 10 to 40 uM after 48 hrs; type: functional, cell-based; procedure, shortened: as §1
[6] = test system: Melan-a; test: Induction of melanogenesis in mouse Melan-a cells assessed as increase in melanin content at 40 uM; type: functional, cell-based
[7] = test system: Melan-a; test: Induction of melanogenesis in mouse Melan-a cells assessed as increase in melanin content at 40 uM after 72 hrs relative to control; type: functional
Procedure, shortened: (§2)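 Melan-a cells in PMA-containing RPMI/10% FBS, treated 3 days at 40 µM (0.1% DMSO final) against DMSO-treated controls. Pellets were washed in PBS and extracted with water/EtOH–ether (1/1). Melanin was solubilized in 1 M NaOH/DMSO 90/10 at 80 °C for 1 h, read as A405 and expressed as % of control. Mean ± SEM, t test.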

[8] = test system: Melan-a; test: Induction of melanogenesis in mouse Melan-a cells assessed as effect on pigmentation at 40 uM after 72 hrs by photography; type: functional, cell-based
Procedure, shortened: (§3)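 Melan-a cells treated with 40 µM or solvent vehicle for 3 days, then photographed to record pigmentation.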

[9] = test system: Melan-a; test: Increase in tyrosinase mRNA expression in mouse Melan-a cells at 40 uM after 24 hrs by SYBR green dye based qRT-PCR analysis; type: functional, cell-based
Procedure, shortened: (§4)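 Real-time PCR on Melan-a cells given 40 µM for 24 h. Total RNA was isolated with TRIzol, and Ct values of tyrosinase, TRP-1, TRP-2 and MITF were normalized to cyclophilin A1. Mean of three independent experiments in duplicate.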

[10] = test system: Melan-a; test: Increase in TRP1 mRNA expression in mouse Melan-a cells at 40 uM after 24 hrs by SYBR green dye based qRT-PCR analysis; type: functional, cell-based; procedure, shortened: as §4
[11] = test system: Melan-a; test: Increase in TRP2 mRNA expression in mouse Melan-a cells at 40 uM after 24 hrs by SYBR green dye based qRT-PCR analysis; type: functional, cell-based; procedure, shortened: as §4
[12] = test system: Melan-a; test: Increase in MITF mRNA expression in mouse Melan-a cells at 40 uM after 24 hrs by SYBR green dye based qRT-PCR analysis; type: functional, cell-based; procedure, shortened: as §4
[13] = Photostability of the compound assessed as compound degradation under sunlight exposed for 6 days in EtOH solution measured by TLC method; type: physicochemical; details: 144 h
[14] = Photostability of the compound assessed as compound degradation under sunlight exposed for 6 days in EtOH solution measured in presence of UV-A filter Uvinul A by TLC method; type: physicochemical; details: 144 h
[15] = molecular target: Estrogen receptor beta (Mus musculus) (UniProt O08537); test: Binding affinity to ERbeta in mouse Melan-a cells; type: cell-based
Chain of Estrogen receptor beta (Mus musculus) (O08537 whole entry): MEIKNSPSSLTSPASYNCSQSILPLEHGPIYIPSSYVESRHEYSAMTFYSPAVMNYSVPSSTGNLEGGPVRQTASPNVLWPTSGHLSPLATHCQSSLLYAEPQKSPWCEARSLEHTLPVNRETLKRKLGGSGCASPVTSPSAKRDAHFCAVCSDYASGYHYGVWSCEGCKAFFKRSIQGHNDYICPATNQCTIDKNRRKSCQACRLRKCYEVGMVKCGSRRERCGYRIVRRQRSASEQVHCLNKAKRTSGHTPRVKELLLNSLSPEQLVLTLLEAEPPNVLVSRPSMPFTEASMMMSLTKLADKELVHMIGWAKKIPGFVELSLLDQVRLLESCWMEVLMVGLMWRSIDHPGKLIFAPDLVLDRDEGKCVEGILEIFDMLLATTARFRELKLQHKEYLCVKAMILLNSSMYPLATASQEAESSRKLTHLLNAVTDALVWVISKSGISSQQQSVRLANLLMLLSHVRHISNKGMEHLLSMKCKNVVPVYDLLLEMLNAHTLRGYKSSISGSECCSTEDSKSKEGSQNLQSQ

[16] = molecular target: Estrogen receptor beta (Mus musculus) (UniProt O08537); test: Agonist activity at ERbeta in mouse Melan-a cells assessed as increase in melanin content at 40 uM measured after 48 hrs in presence of ER antagonist ICI 182780; type: cell-based; procedure, shortened: as §1
[17] = test system: Melan-a; test: Increase in TRP1 expression in mouse Melan-a cells at 40 uM after 48 hrs by Western blot analysis
[18] = test system: Melan-a; test: Increase in TRP2 expression in mouse Melan-a cells at 40 uM after 48 hrs by Western blot analysis
[19] = test system: Melan-a; test: Increase in MITF expression in mouse Melan-a cells at 40 uM after 48 hrs by Western blot analysis
[20] = test system: Melan-a; test: Increase in Rab27a expression in mouse Melan-a cells at 40 uM after 48 hrs by Western blot analysis
[21] = test system: Melan-a; test: Increase in tyrosinase expression in mouse Melan-a cells at 40 uM after 48 hrs by Western blot analysis
[22] = test system: Melan-a; test: Induction of melanogenesis in mouse Melan-a cells assessed as pro-pigmentation at 40 uM after 48 hrs relative to control; type: functional; procedure, shortened: as §1
[23] = test system: Melan-a; test: Inhibition of melanogenesis in mouse Melan-a cells assessed as effect on whitening property measured after 48 hrs; type: functional, cell-based; procedure, shortened: as §1
[24] = test system: Melan-a; test: Inhibition of melanogenesis in mouse Melan-a cells assessed as reduction in melanin content at 40 uM; type: functional, cell-based
[25] = test system: Melan-a; test: Inhibition of melanogenesis in mouse Melan-a cells assessed as reduction in melanin content at 40 uM after 72 hrs relative to control; type: functional; procedure, shortened: as §2
[26] = test system: Melan-a; test: Inhibition of melanogenesis in mouse Melan-a cells assessed as effect on pigmentation at 40 uM after 72 hrs by photography; type: functional, cell-based; procedure, shortened: as §3
[27] = test system: Melan-a; test: Decrease in tyrosinase mRNA expression in mouse Melan-a cells at 40 uM after 24 hrs by SYBR green dye based qRT-PCR analysis relative to control; type: functional; procedure, shortened: as §4
[28] = test system: Melan-a; test: Decrease in TRP1 mRNA expression in mouse Melan-a cells at 40 uM after 24 hrs by SYBR green dye based qRT-PCR analysis relative to control; type: functional; procedure, shortened: as §4
[29] = test system: Melan-a; test: Decrease in TRP2 mRNA expression in mouse Melan-a cells at 40 uM after 24 hrs by SYBR green dye based qRT-PCR analysis relative to control; type: functional; procedure, shortened: as §4
[30] = test system: Melan-a; test: Decrease in MITF mRNA expression in mouse Melan-a cells at 40 uM after 24 hrs by SYBR green dye based qRT-PCR analysis relative to control; type: functional; procedure, shortened: as §4
[31] = test system: Melan-a; test: Effect on TRP2 expression in mouse Melan-a cells at 40 uM after 48 hrs by western blot analysis (reference value: 1)
[32] = test system: Melan-a; test: Effect on TRP1 expression in mouse Melan-a cells at 40 uM after 48 hrs by western blot analysis (reference value: 1)
[33] = test system: Melan-a; test: Effect on MITF expression in mouse Melan-a cells at 40 uM after 48 hrs by western blot analysis (reference value: 1)
[34] = test system: Melan-a; test: Effect on Rab27a expression in mouse Melan-a cells at 40 uM after 48 hrs by western blot analysis (reference value: 1)
[35] = test system: Melan-a; test: Effect on tyrosinase expression in mouse Melan-a cells at 40 uM after 48 hrs by western blot analysis (reference value: 1)
[36] = test system: Melan-a; test: Antimelanogenic activity in mouse Melan-a cells assessed as inhibition of alpha-MSH-stimulated melanin synthesis at 40 uM measured after 48 hrs
[37] = test system: Melan-a; test: Antimelanogenic activity in mouse Melan-a cells assessed as inhibition of UV irradiation-stimulated melanin synthesis at 40 uM measured after 48 hrs

CC(C)=CCC/C(C)=C/COc1c2occc2cc2ccc(=O)oc12
Activity [1]: Toxic

COc1c(OC/C=C(\C)CCC=C(C)C)ccc2ccc(=O)oc12
Activity [2]: inactive | inhibition [3]: inactive

COc1c(OCC=C(C)C)ccc2ccc(=O)oc12
Activity [2]: inactive | inhibition [3]: inactive

COc1cc(OC/C=C(\C)CCC=C(C)C)c2ccc(=O)oc2c1
Activity [2]: inactive | inhibition [3]: inactive

COc1cc2ccc(=O)oc2cc1OC/C=C(\C)CCC=C(C)C
Activity [2]: inactive | inhibition [3]: inactive

CC(C)=CCOc1ccc2ccc(=O)oc2c1 [7-PRENYLOXYCOUMARIN]
Activity [4]: Non-Toxic | Activity [5]: Active | Activity [6]: Dose-dependent effect | fold change (FC) [7]: 6 | Activity [8]: Active | Activity [9]: Active | Activity [10]: Active | Activity [11]: Active | Activity [12]: Active | Stability [13]: Unstable | Stability [14]: Stable | Activity [15]: Active | Activity [16]: Active | Activity [17]: Active | Activity [18]: Active | Activity [19]: Active | Activity [20]: Active | Activity [21]: Active

CC(C)=CCC/C(C)=C/COc1ccc2ccc(=O)oc2c1 [AURAPTENE]
Activity [4]: Non-Toxic | fold change (FC) [22]: 1.3 | Activity [6]: Dose-dependent effect | fold change (FC) [7]: 2 | Activity [8]: Active | Stability [13]: Unstable | Stability [14]: Stable | Activity [15]: Active

CC(C)=CCC/C(C)=C/COc1c2ccoc2cc2oc(=O)ccc12 [BERGAMOTTIN]
Activity [1]: Toxic

CC(C)=CCOc1c2ccoc2cc2oc(=O)ccc12 [ISOIMPERATORIN]
Activity [1]: Toxic

CC(C)=CCOc1c2occc2cc2ccc(=O)oc12 [PENTOSALEN]
Activity [1]: Toxic | Activity [2]: inactive | inhibition [3]: inactive

O=c1ccc2ccc(O)cc2o1 [UMBELLIFERONE]
Activity [4]: Non-Toxic | Activity [2]: inactive | inhibition [3]: inactive

CC(C)=CCC/C(C)=C/CC/C(C)=C/COc1ccc2ccc(=O)oc2c1 [UMBELLIPRENIN]
Activity [4]: Non-Toxic | inhibition [23]: Dose-dependent effect | inhibition [24]: Dose-dependent effect | inhibition at 40 µM [25]: > 70% | inhibition [26]: Active | fold change (FC) [27]: >2 | fold change (FC) [28]: >2 | fold change (FC) [29]: >2 | fold change (FC) [30]: >2 | Activity [15]: Active | fold change (FC) [31]: 0.3 | fold change (FC) [32]: 0.1 | fold change (FC) [33]: 0.5 | fold change (FC) [34]: 0.3 | fold change (FC) [35]: 1.6 | inhibition [36]: Active | inhibition [37]: Active
